For one data set, the species on record is Homo sapiens. In words: Metabolic stability in human liver microsomes assessed as compound remaining after 10 mins.
Another data set is filed under the species Rattus norvegicus. Briefly: Metabolic stability in rat liver microsomes assessed as compound remaining after 10 mins.
In data set [1] the target is T1, Corticotropin-releasing factor receptor 1 (Rattus norvegicus, UniProt P35353).
T1 sequence (P35353 whole entry): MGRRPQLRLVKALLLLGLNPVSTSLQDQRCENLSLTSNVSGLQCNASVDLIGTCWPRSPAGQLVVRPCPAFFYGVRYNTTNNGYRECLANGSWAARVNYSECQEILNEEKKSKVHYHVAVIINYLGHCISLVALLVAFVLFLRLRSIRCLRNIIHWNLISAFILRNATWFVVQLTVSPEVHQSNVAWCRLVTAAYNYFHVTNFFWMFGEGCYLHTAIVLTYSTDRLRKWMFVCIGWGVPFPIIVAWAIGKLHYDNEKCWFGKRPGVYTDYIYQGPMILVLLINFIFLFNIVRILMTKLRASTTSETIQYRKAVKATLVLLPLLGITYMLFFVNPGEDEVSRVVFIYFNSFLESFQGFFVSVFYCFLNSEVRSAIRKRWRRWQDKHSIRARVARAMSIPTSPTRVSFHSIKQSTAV
Briefly: Displacement of [125I]Tyr-ovine-CRF from CRF1 receptor in rat frontal cortex homogenate by gamma counting. The data set is classed as tissue-based. A general note: Loss of bound radioactivity is the signal in a displacement assay; it reports binding, not function.

Data set [2] is described as follows: Dissociation constant, pKa at pH 2 to 11 by spectrophotometric titration method. The data set is classed as physicochemical. Summed up: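 pKa determined by a spectrophotometric titration method.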

SMILES strings stand for the structures.

The term share remaining denotes the share of the starting amount still present when the sample was taken. In general, IC50 refers to the midpoint of a concentration-inhibition curve. Low values mean inhibition by little substance, high ones a need for much substance. The pKa is the pH at which an ionisable group is half protonated. Higher therefore signals a weaker acid or stronger base.

Take `CCOc1nc(C)c(Nc2nc(Cl)cn([C@H](C)C3CC3)c2=O)cc1C`: the amount remaining at 10 min in the data set filed under Homo sapiens is 93%; in the data set filed under Rattus norvegicus, 81%. In addition, in data set [1], the IC50 is 2.7 nM.

Consider `COc1nc(C)c(Nc2nc(Cl)cn([C@H](C)C3CC3)c2=O)c(OC)n1`, for which the amount remaining at 10 min in the data set listed under Homo sapiens amounted to 86%; in the data set listed under Rattus norvegicus, 81%. Also, in data set [1], the IC50 was 240 nM.

For `CC[C@H](C)[C@H](NC(=O)[C@H](CC(=O)O)NC(=O)[C@H](CC(C)C)NC(=O)[C@H](CC(C)C)NC(=O)[C@H](CCCCN)NC(=O)[C@H](CCCN=C(N)N)NC(=O)[C@H](CC(N)=O)NC(=O)[C@H](CO)NC(=O)[C@H](Cc1cnc[nH]1)NC(=O)[C@H](C)NC(=O)[C@H](CCC(N)=O)NC(=O)[C@H](CCC(N)=O)NC(=O)[C@H](C)NC(=O)[C@H](CC(C)C)NC(=O)[C@H](CCC(N)=O)NC(=O)[C@H](CC(=O)O)NC(=O)[C@H](C)NC(=O)[C@H](CCCCN)NC(=O)[C@@H](NC(=O)[C@H](CCSC)NC(=O)[C@H](CCC(=O)O)NC(=O)[C@H](CC(C)C)NC(=O)[C@@H](NC(=O)[C@H](CCC(=O)O)NC(=O)[C@H](CCCN=C(N)N)NC(=O)[C@H](CC(C)C)NC(=O)[C@H](CC(C)C)NC(=O)[C@H](Cc1cnc[nH]1)NC(=O)[C@H](Cc1ccccc1)NC(=O)[C@@H](NC(=O)[C@H](CC(C)C)NC(=O)[C@H](CC(=O)O)NC(=O)[C@H](CC(C)C)NC(=O)[C@H](CO)NC(=O)[C@@H](NC(=O)[C@@H]1CCCN1C(=O)[C@@H]1CCCN1C(=O)[C@H](CCC(=O)O)NC(=O)[C@H](CCC(N)=O)NC(=O)[C@@H](N)CO)[C@@H](C)CC)[C@@H](C)O)C(C)C)[C@@H](C)O)C(=O)N[C@@H](C)C(N)=O`, in data set [1], the IC50 was 2.9 nM.

Turning to `COc1cc(C)c(Nc2nc(Cl)cn([C@H](C)C3CC3)c2=O)c(C)n1`, the values for the fraction remaining at 10 min in the data set listed under Homo sapiens and in the data set listed under Rattus norvegicus were 79% and 81%, respectively. This compound also displayed a pKa in data set [2] of 3.8. The compound further had an IC50 in data set [1] of 12 nM.

As to `COc1ccc(Nc2nc(Cl)cn([C@H](C)C3CC3)c2=O)c(C)n1`, the share remaining at 10 min amounted to 89% in the data set filed under Homo sapiens and 60% in the data set filed under Rattus norvegicus. The pKa in data set [2] turned out to be 3.2. The compound also came in with an IC50 in data set [1] of 11 nM.

For the compound `COc1ccc(Nc2nc(Cl)cn([C@H](C)C3CC3)c2=O)c(OC)n1`, the amount remaining at 10 min in the data set filed under Homo sapiens was found to be 43%; in the data set filed under Rattus norvegicus, 25%. Besides, in data set [1], the IC50 came to 17 nM.

Consider `Cc1cc(Nc2nc(Cl)cn([C@H](C)C3CC3)c2=O)c(C)nc1N(C)C`, for which the fraction remaining at 10 min worked out at 54% in the data set filed under Homo sapiens and 29% in the data set filed under Rattus norvegicus. In addition, in data set [1], the 50% inhibitory concentration (IC50) was determined as 0.68 nM.

As for `Cc1cc(C)c(Nc2nc(Cl)cn([C@H](C)C3CC3)c2=O)c(C)n1`, the results for the amount remaining at 10 min in the data set filed under Homo sapiens and in the data set listed under Rattus norvegicus were 87% and 76%, respectively. The pKa in data set [2] was found to be 7.9. Besides, the IC50 in data set [1] came to 65 nM.

For `Cc1cc(Nc2nc(Cl)cn([C@H](C)C3CC3)c2=O)c(C)nc1N1CCCC1`, the values for the share remaining at 10 min in the data set listed under Homo sapiens and in the data set listed under Rattus norvegicus were 57% and 26%, respectively. The IC50 in data set [1] is 6.8 nM.

`Cc1nc(C(F)(F)F)ccc1Nc1nc(Cl)cn([C@H](C)C2CC2)c1=O`: in data set [1], the IC50 was 720 nM.

Compound `COc1nc(C(F)(F)F)c(Nc2nc(Cl)cn([C@H](C)C3CC3)c2=O)cc1C` displayed an IC50 in data set [1] of 1.2 nM.

`Cc1nc(OC(F)F)ccc1Nc1nc(Cl)cn([C@H](C)C2CC2)c1=O`: in data set [2], the pKa was less than 2. Also, in data set [1], the IC50 worked out at 1.2 nM.

For the compound `Cc1cc(OC(F)F)nc(C)c1Nc1nc(Cl)cn([C@H](C)C2CC2)c1=O`, the share remaining at 10 min in the data set listed under Homo sapiens is 89%; in the data set listed under Rattus norvegicus, 84%. For the same compound, the pKa in data set [2] is less than 2. The compound further showed a half-inhibitory concentration (IC50) in data set [1] of 2.1 nM.

In data set [1], `COC[C@@H](C1CC1)n1cc(Cl)nc(Nc2ccc(OC(F)F)nc2C)c1=O` gave an IC50 of 0.8 nM.

Compound `COC[C@H](C1CC1)n1cc(Cl)nc(Nc2ccc(OC(F)F)nc2C)c1=O` showed an IC50 in data set [1] of 1.2 nM.

`COC[C@H](C1CC1)n1cc(Cl)nc(Nc2c(C)cc(OC(F)F)nc2C)c1=O` yielded an IC50 in data set [1] of 4.7 nM.

In data set [1], `COc1nc(C)nc(C#N)c1Nc1nc(Cl)cn([C@H](C)C2CC2)c1=O` registered an IC50 of 140 nM.

Turning to `COC[C@@H](C1CC1)n1cc(Cl)nc(Nc2c(C)nc(OC)nc2OC)c1=O`, the amount remaining at 10 min in the data set filed under Homo sapiens came out at 71%; in the data set listed under Rattus norvegicus, 25%. In addition, the IC50 in data set [1] is 31 nM.

With `COC[C@H](C1CC1)n1cc(Cl)nc(Nc2c(C)nc(OC)nc2OC)c1=O`, the share remaining at 10 min in the data set listed under Homo sapiens came to 45%; in the data set filed under Rattus norvegicus, 18%. The compound further gave an IC50 in data set [1] of 90 nM.

In data set [2], `COc1ccc(Nc2nc(Cl)cn([C@H](C)C3CC3)c2=O)c(C(F)(F)F)n1` returned a pKa of less than 2. This compound gave an IC50 in data set [1] of 1.6 nM.

With `COc1nc(C)c(Nc2nc(Cl)cn([C@H](C)C3CC3)c2=O)cc1C`, the share remaining at 10 min in the data set listed under Homo sapiens turned out to be 77%; in the data set listed under Rattus norvegicus it was 55%. Moreover, in data set [2], the pKa worked out at 3.6.

With `Cc1cc(Nc2nc(Cl)cn([C@H](C)C3CC3)c2=O)c(C)nc1OC(F)F`, the share remaining at 10 min came to 100% in the data set listed under Homo sapiens and 86% in the data set filed under Rattus norvegicus. In addition, the pKa in data set [2] was less than 2.

These data come from ChEMBL document CHEMBL1155418, “Synthesis and structure-activity relationships of N3-pyridylpyrazinones as corticotropin-releasing factor-1 (CRF1) receptor antagonists” (Bioorg Med Chem Lett, 2010).
